According to the EternaBench riboswitch data:

Test system: MS2 coat protein
Test: apparent Kd, MS2 coat protein; higher = weaker binding; RNA-MaP array; FMN 200 µM where present
Method in brief: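 Stalled E. coli RNA polymerase transcribed each design on Illumina sequencing-chip clusters. The clusters were titrated with SNAP-549-labelled MS2 coat protein, starting at 0.7 or 1.5 nM and doubling up to 3 µM, first without ligand and then with constant ligand, in 100 mM Tris-HCl pH 7.5, 80 mM KCl, 4 mM MgCl2, BSA, DTT, yeast tRNA and Tween-20. Green signal was normalised to red-channel RNA signal and to the control-cluster median Fmax. The apparent Kd is the median of filtered binding-curve fits made for each cluster.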

[1] = designed as: ON switch for flavin mononucleotide, no ligand
[2] = ligand present: flavin mononucleotide, designed as: ON switch for flavin mononucleotide
[3] = designed as: OFF switch for flavin mononucleotide, no ligand
[4] = ligand present: flavin mononucleotide, designed as: OFF switch for flavin mononucleotide

Sequence | apparent Kd [1] | apparent Kd [2] | apparent Kd [3] | apparent Kd [4]
ACAUGAGAUCUAGGAUAUAUUGUACCUACAUGUGACAUGAGGAUCACCCAUGUGGUAAGUAUGACAUAGAAGGAGAAGAUAUGU | 71 nM | 54.3 nM |  | 
AGCACGAAAGUGCAACGAUGUACGAGAAGGACAUGAGGAUCACCCAUGUCGCUGUAACAGCAAAUGUAGGAUAUCGUACAUCGA |  |  | 5.14 nM | 5.7 nM
GCGUAAUAGGUGUAGCUAGUCGUUCAAGAAGGGUGAAGAACAUGAGGAUCACCCAUGUGGUCUAUACAGGAUAUUGAUAUACGC |  | 66.6 nM |  | 
AUAAAUCAUGUAGGAUAUGCGUGGCGAAGCUAUGCAGAAGGACAUGAGGAUCACCCAUGUCUUUCCGUCUGCGUACAGACGGGA |  |  | 30.9 nM | 225 nM
AGCAGCUCGUCAGGAUAUACGUCACUGCGUCAGCAGUGUGGUAAGAUCACAUGAGGAUCACCCAUGUAGAAGGGACGAGCUGAU |  |  | 13.7 nM | 273 nM
GUCAGCUCGUCAGGAUAUACGUCACUGCUUCGGCAGUGUGGUAAGAUCACAUGAGGAUCACCCAUGUAGAAGGGACGAGCUGAA |  |  | 11.8 nM | 209 nM
AGAUAGUGGUGAGGAUAUCAGAAUAGAAAGAAAUGAGAAGGCGCACAUGAGGAUCACCCAUGUGAGGUCUUGAGACUACAUGGU |  |  | 20 nM | 22.1 nM
GAGGCUAAAGGAUAUACAUGAGGAUCACCCAUGUGGAGGAAGGUUAGAUGAGGAGAAGGUAGAAGGUUAGGCGG |  |  | 37.3 nM | 30.9 nM
GUUAUUAUUAGUUCAUACUAUAAGAUAGAAGGUGAAUAAUUGACAUGAGGAUCACCCAUGUAAUUCAAGGAUAUGUAGAUACUC | 32 nM | 17.6 nM |  | 
AACAGUCUGGAGGAUAUGCUGGAUGAAUAUCUGGCAGAAGGCUGGACAUGAGGAUCACCCAUGUAAAUACUACC |  |  | 27.1 nM | 54.5 nM
CUGCUGGAGCUUUGCUCUAGUCGUACAUGAGGAUCACCCAUGUAGGAUAUGGUAGGCUUUGCUUACUAGAAGGAUAGAGUGGUC |  |  | 76.4 nM | 32.8 nM
GCACGGCAUGUAGGAUAUCGAGCUCCGGGAGCUCGAGAAGGACAUGAGGAUCACCCAUGUGCUCACAGUGAGUGAGUGCUGUGC |  |  | 19.7 nM | 38.8 nM
GGUCUGAGAGGAUAUACAUGAAAAAAAAAAGUAAGAUCCCUACAUGAGGAUCACCCAUGUAGAAGGCUCUGAUA |  |  | 33.8 nM | 33.9 nM
GCAUAGGACAGAGGAUAUACGUGCUAGAGAUACUAGCAAAAUUUCCUCACAUGAGGAUCACCCAUGUAGAAGGCUGUCCUAUCG |  |  | 17.6 nM | 422 nM
AUCAUGAGAGGAUAUACAUGAGGAUCACCCAUGUUCUUAUCUCGUCGUGCUCCAUUACGUAGAAGGCUCAUUUA |  |  | 16 nM | 49.2 nM
GUUAAUUAGUGAGGAUAUACAGAAAUUAAAACUGUAGAAGGCACAUUCCUCAAGACAUGAGGAUCACCCAUGUGAUAAUAAGAU |  |  | 35.2 nM | 127 nM
AAAAAGUGAGGAUAUGCUUUUAUUUAUUAUUAUUAUUAUUUGCAGAAGGCACAUGAGGAUCACCCAUGUAAGAA |  |  | 31.7 nM | 24.9 nM
CUUUUGUGAGGAUAUUAGUAGUAAUUAAAUAAAAUUACUACUGAGAAGGCACAUGAGGAUCACCCAUGUUCCUC |  |  | 33.9 nM | 158 nM
GGAUGACAAAGUCAUCCAAUACGACAUGAGGAUCACCCAUGUUAGGAUAUGCUACUCAAAGAGUAGCAGAAGGACAUGUGCCUU |  |  | 23.7 nM | 33.4 nM
ACUGUUAAGACAGGAUAUCGAUUAUAACCUCUAAAACAUGAGGAUCACCCAUGUAGUCCGUAUUGCGAGAAGGGUCAUUUUAGU | 295 nM | 233 nM |  | 
AUAAGUUCGUCAGGAUAUACAUGAGACAGUAAUGUUUCAGGUAUGAUCACAUGAGGAUCACCCAUGUAGAAGGGACGAGCUUAU |  |  | 6.48 nM | 20.6 nM
GGUGCAUAUGAGAAGGUGAUCAUGAAACAUGAUCGAGGAUAUCAUGUAAACAUGAGGAUCACCCAUGUAUGGGAAUAUUGCACC | 46.2 nM | 117 nM |  | 
CCCGUGUAAGGAUAUGACAAUGGUAUCUUCGGAUACCAUUGUCAGAAGGUACAUGAGGAUCACCCAUGUAACAC |  |  | 28.8 nM | 108 nM
GGGCCGGUGGAGAAGGAGCUUGCGAAACGCAUGCUAGGAUAUCCACAUGAGGAUCACCCAUGUGGGAAUAUCUGAUUUUCACAG |  |  | 3.82 nM | 4.76 nM
CGGGUCUGAGGAUAUCCAUCUUCAUACAUGAGGAUCACCCAUGUUUACCUUUGGGUUUCUGGAGAAGGCAGUUUUC |  |  | 48.3 nM | 73 nM
CAGCGAUAGCUGAACAAUCUAUCUGAGGAUAUUCAGAAUAAACAUGAGGAUCACCCAUGUAAUUGGGAGAAGGCAGAUAGAUUG | 9.19 nM | 5.48 nM |  | 
AGCAUGUUUGGGUAACCUGGCACAUGAGGAUCACCCAUGUGACAGGAUAUCGACGUAGAUGGCGACGAGAAGGGUCCGAUGGGU |  |  | 5.78 nM | 7.01 nM
UCCUCACAUGAGGAUCACCCAUGUGAGGAUAUGGGCCCGGGCCCGUUCGGGCCCGGGCCCAGAAGGCACUGGGU |  |  | 42.1 nM | 19 nM

Sequence | apparent Kd [1] | apparent Kd [2] | apparent Kd [3] | apparent Kd [4]
AUAUAUAGUGUGAGGAUAUGCUGGUCCUUGGAUCAGCAGAAGGCACAUGAGGAUCACCCAUGUAGUUUAUUUUU |  |  | 24.5 nM | 102 nM
AUCAGCUCGUCAGGAUAUACGUCACUGCGUCAGCAGUGUGGUAAGAUCACAUGAGGAUCACCCAUGUAGAAGGGACGAGCUUAU |  |  | 13.8 nM | 260 nM
GGAUCGAAUGUCAGGAUAUACCACUGGAUACAGUGGUAGAAGGGACAUGAGGAUCACCCAUGUGUUAUCGAUCC |  |  | 40.4 nM | 114 nM
UUAAAUCAUGUAGGAUAUGCAUGGCGAAGCUACGCAGAAGGACAUGAGGAUCACCCAUGUUCUAGCGUCUCAGUAGAGAUGCAA |  |  | 18.4 nM | 63.3 nM
ACUUACUGAGGAUAUACAUAGAUUUACAUGAGGAUCACCCAUGUUCCUCUAUGUAUAAAUGUAGAAGGCAGAAGUG |  |  | 22.4 nM | 120 nM
UUUACUAACGAAGGAUAUGGUUACAUGAGGAUCACCCAUGUAUGUAUAUUGAUCUAGUAUUUUAACCAGAAGGUCGUGAUUUUU |  |  | 31.6 nM | 45.3 nM
CCGCCACAUGAGGAUCACCCAUGUCAGGAUAUCUAUCAUAGCAUCGAAAGAUGCGGGUAGAGAAGGGACUAUCC |  |  | 28.8 nM | 32.2 nM
CACAAUCUAUCUGAGGAUAUCAUGAAAAAAACAUGAGGAUCACCCAUGUGCAGGAAAACUGCAUAUGAGAAGGCAGAUAGAUUGC | 613 nM | 29.1 nM |  | 
UGUGCCUCGAGAGGAUAUAACAUGAGGAUCACCCAUGUAACAGAGGUGGAAACACCUCUGAAAUGUUAGAAGGCUCGAGGCACA |  |  | 46.6 nM | 57 nM
GAGAAGAGGGAAGGAUAUACAUGAGGAUCACCCAUGUAGAUAGGUAAAAUAGGAAGAAGAAGAAUGUAGAAGGUCCGGUUUGUU |  |  | 15.2 nM | 15.9 nM
GCACUCAAGUUAGGAUAUGGAUCGGAAAACGAUCCAGAAGGAAUAUGGGAACAUGAGGAUCACCCAUGUUCCACAAACGAGUGC | 40.9 nM | 22.1 nM |  | 
AGGUAAACCACAGGAUAUGGCUAGCAUAGCUAGCCAGAAGGGUGGUCGUAACCAUGUAAAUACAUGAGGAUCACCCAUGUAUCC | 89.8 nM | 36 nM |  | 
CUUAUGUAAGGAUAUCAGUAGUAAAAAAAUAAAAUUACUACUGAGAAGGUACAUGAGGAUCACCCAUGUAUCUU |  |  | 17.6 nM | 14 nM
CAGGUAGACUGAGGAUAUACAAUAAGACCUAGUCUAUCUAGGUCACUCACAUGAGGAUCACCCAUGUAGAAGGCAGUCUGCCUG |  |  | 21.8 nM | 79.7 nM
AUUGAUGUUGAGGAUAUGCUUUUAUUUAUAAUAGCAGAAGGCGAUACAUGAGGAUCACCCAUGUUCAUGGUAGU |  |  | 62.2 nM | 67 nM
GGUGGACAUGAGGAUCACCCAUGUGAGGAUAUCGGCUGGCUAGCGGCGGACGGCUGCUCGAGAAGGCGCAUUGU |  |  | 90.6 nM | 137 nM
UGACCCAUGACAUGAGAUGACAUGAGGAUCACCCAUGUGUACAAGGAUAUGUUGGUCGACGAUCGGCAGAAGGUGUAAUGGGAU |  |  | 56.6 nM | 282 nM
GUAGUGUAGUGAGGAUAUACGAGAUCGAUAGAUCGGCGAUCCAAUUAUACAUGAGGAUCACCCAUGUAGAAGGCACUUCACUAC |  |  | 10.1 nM | 59.2 nM
AUCAGCUCGUCAGGAUAUACGUCGCUGCGUCAGCAGUGUGGUAAGAUCACAUGAGGAUCACCCAUGUAGAAGGGACGAGCUGAU |  |  | 19.3 nM | 374 nM
GGAUCCAACACAGGAUAUGCUGGACUUUGUCCAGCAGAAGGGUGUACAUGAGGAUCACCCAUGUAUUGGAUCCAUAUAUUUAAU | 996 nM | 80.8 nM |  | 
UAGAUCAAUACAGGAUAUGGUGACGCACAUGAGGAUCACCCAUGUCCGCAGCGUGCUCAGCACGCCCAGAAGGGUAUUGAUUCG | 786 nM | 80.1 nM |  | 
CUGGAUAGAGGAUAUUGUACUGCUGACAUGAGGAUCACCCAUGUAUGUUAACUCGGCCGUCGAGAAGGCUAACAAG |  |  | 37.7 nM | 17.9 nM
GCAGCAAUUUAAAACAUGAGGAUCACCCAUGUCGAGUGUUAUGAGGAUAUGCAUCGGAUGAAGAUGCAGAAGGCAUUGUGCUGC | 6.32 nM | 6.72 nM |  | 
GCGUAUAUAUUAUUUAUUUAACAGUCAGAAGGUGAGAAGACGACAUGAGGAUCACCCAUGUUAUUCAAGGAUAUGAUAAUGCGC | 27.5 nM | 13.3 nM |  | 
CAGAUAGGUGUGAGGAUAUAUCGUUAGCAAUGGCUAUAGAAGGCACAUGAGGAUCACCCAUGUGAGAUUGGCGU |  |  | 21.3 nM | 20.5 nM
AUAUUGUGAGGAUAUGAACUAAGUAUCGAAAGAUACUAAGUUCAGAAGGCACAUGAGGAUCACCCAUGUUUCUC |  |  | 76.7 nM | 729 nM
UGCUACGGAGGAUAUACAUGAGGAUCACCCAUGUGAUAUAUUAUGCCGAGAGGCUAGUGUAGAAGGCCGUAGCU |  |  | 67 nM | 576 nM
